Results from ChEMBL document CHEMBL1125087, “Synthesis and biological activity of new HMG-CoA reductase inhibitors. 1. Lactones of pyridine- and pyrimidine-substituted 3,5-dihydroxy-6-heptenoic (-heptanoic) acids” (J Med Chem, 1990).

Legend:
[1] = target: T1, 3-hydroxy-3-methylglutaryl-coenzyme A reductase (Homo sapiens) (UniProt P04035); experiment: Relative inhibition of HMG-CoA reductase compared to Mevinolin.
T1 sequence (whole entry): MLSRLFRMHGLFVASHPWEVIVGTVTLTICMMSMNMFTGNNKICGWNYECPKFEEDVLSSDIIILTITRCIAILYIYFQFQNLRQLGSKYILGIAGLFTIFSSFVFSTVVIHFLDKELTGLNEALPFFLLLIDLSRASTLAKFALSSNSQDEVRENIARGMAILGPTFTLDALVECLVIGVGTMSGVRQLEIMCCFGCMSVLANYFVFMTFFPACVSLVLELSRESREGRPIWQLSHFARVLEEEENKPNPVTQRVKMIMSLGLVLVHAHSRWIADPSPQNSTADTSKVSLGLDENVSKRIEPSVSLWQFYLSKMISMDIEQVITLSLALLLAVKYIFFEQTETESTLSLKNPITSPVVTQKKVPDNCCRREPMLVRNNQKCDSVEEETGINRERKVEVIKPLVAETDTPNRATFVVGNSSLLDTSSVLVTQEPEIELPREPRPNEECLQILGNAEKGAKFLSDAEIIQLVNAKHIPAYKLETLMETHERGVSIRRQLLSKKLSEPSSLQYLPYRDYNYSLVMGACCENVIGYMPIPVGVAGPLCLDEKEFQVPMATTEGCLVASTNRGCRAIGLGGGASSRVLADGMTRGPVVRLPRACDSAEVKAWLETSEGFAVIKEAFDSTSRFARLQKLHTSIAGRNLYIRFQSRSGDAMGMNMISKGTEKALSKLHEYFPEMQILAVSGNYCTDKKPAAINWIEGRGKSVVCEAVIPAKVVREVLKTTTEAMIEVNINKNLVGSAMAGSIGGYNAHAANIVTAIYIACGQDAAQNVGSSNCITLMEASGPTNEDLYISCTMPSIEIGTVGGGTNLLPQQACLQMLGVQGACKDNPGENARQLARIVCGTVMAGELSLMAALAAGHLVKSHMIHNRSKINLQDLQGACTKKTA

[2] = target: T2, 3-hydroxy-3-methylglutaryl-coenzyme A reductase (Rattus norvegicus, UniProt P51639); experiment: In vitro inhibition of rat liver HMG-CoA reductase
T2 sequence (P51639 whole entry): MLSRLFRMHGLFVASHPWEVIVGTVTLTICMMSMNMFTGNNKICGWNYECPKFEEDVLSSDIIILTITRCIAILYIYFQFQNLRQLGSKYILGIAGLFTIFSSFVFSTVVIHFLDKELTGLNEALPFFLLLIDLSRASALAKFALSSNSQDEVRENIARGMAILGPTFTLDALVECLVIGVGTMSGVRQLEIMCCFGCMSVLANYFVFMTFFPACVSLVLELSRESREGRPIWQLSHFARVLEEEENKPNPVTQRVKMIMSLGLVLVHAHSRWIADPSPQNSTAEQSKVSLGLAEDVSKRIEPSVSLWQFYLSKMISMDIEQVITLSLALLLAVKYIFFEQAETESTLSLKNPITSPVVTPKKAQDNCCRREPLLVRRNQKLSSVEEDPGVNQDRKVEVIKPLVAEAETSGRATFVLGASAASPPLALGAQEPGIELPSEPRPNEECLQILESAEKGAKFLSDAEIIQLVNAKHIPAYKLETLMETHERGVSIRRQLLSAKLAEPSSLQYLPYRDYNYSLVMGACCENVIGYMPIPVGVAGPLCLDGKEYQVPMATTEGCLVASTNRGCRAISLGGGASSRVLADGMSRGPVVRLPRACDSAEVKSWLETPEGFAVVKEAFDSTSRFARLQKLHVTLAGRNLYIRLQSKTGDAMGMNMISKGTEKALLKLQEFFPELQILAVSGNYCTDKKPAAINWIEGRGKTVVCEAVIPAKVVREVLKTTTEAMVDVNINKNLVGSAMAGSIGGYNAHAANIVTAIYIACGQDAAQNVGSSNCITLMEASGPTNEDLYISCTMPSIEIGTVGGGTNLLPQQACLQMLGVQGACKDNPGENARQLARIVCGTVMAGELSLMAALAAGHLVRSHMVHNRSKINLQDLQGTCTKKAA
Method in brief: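 Partially purified soluble HMG-CoA reductase from rat liver microsomes. Medium: 6 mM Tris, 2.5 mM EDTA, 2.5 mM DTT, 50 mM NADP, 50 mM glucose 6-phosphate, glucose-6-phosphate dehydrogenase, and 0.91 mM HMG-CoA with [14C]HMG-CoA. Lactones were opened with 1 equiv KOH to potassium dihydroxy carboxylates and tested at multiple concentrations. Incubated at 37 °C for 20 min, then stopped with HClO4. Run in triplicate; IC50 read from a %-inhibition-versus-concentration plot.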

[3] = target: T3, 3-hydroxy-3-methylglutaryl-coenzyme A reductase (Homo sapiens, UniProt P04035); experiment: Inhibition of cellular HMG-CoA reductase in cultures of human HEP G2 cells, determined by decreased incorporation of sodium [14C]acetate into cholesterol.; type: cell-based, HepG2
T3 sequence (P04035 whole entry): T1 sequence (whole entry)
Method in brief: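 They were preincubated for 1 h with compound at three concentrations, or with solvent as control, then labeled with [14C]sodium acetate for 3 h. [3H]cholesterol served as internal standard. Cells were saponified, lipids extracted with chloroform/methanol 2:1, and cholesterol isolated by TLC. IC50 came from the treated/control [14C]cholesterol ratio plotted against concentration.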

Row | Relative potency [1] | IC50 [2] | IC50 [3] | Compound
1 | 5 | 0.004 µM | 0.01 µM | CC(C)c1cc(-c2ccccc2)nc(-c2ccc(F)cc2)c1/C=C/[C@@H]1C[C@@H](O)CC(=O)O1
2 | – | > 1 µM | – | Cc1cc(-c2ccc(F)cc2)c(/C=C\[C@@H]2C[C@@H](O)CC(=O)O2)c(C)n1
3 | – | 1 µM | – | Cc1nc(C)c(CCC2C[C@@H](O)CC(=O)O2)c(-c2ccc(F)cc2)n1 (some centres undefined)
4 | – | 0.003 µM | – | CC(C)c1cc(-c2ccc(F)cc2)c(/C=C/[C@@H]2C[C@@H](O)CC(=O)O2)c(C(C)C)n1
5 | – | 0.018 µM | – | CC(C)(C)c1nc(-c2ccccc2)cc(-c2ccc(F)cc2)c1/C=C/[C@@H]1C[C@@H](O)CC(=O)O1
6 | – | 0.008 µM | – | CC[C@H](C)C(=O)O[C@H]1C[C@@H](C)C=C2C=C[C@H](C)[C@H](CC[C@@H]3C[C@@H](O)CC(=O)O3)[C@H]21 [LOVASTATIN]
7 | 0.33 | 0.013 µM | 0.15 µM | COc1ccc(-c2cc(-c3ccccc3)nc(C(C)C)c2/C=C/[C@@H]2C[C@@H](O)CC(=O)O2)cc1
8 | 2.5 | 0.005 µM | 0.02 µM | Cc1ccc(C)c(-c2cc(-c3ccc(F)cc3)c(/C=C/[C@@H]3C[C@@H](O)CC(=O)O3)c(C(C)C)n2)c1
9 | 0.14 | 0.019 µM | 0.37 µM | CC(C)c1nc(-c2ccccc2)cc(-c2ccc(F)cc2)c1CCC1C[C@@H](O)CC(=O)O1 (some centres undefined)
10 | 0.03 | 0.26 µM | 2 µM | Cc1cc(-c2ccc(F)cc2)c(/C=C/[C@@H]2C[C@@H](O)CC(=O)O2)c(C)n1
11 | – | > 1 µM | – | Cc1nc(C)c(/C=C\[C@@H]2C[C@@H](O)CC(=O)O2)c(-c2ccc(Cl)cc2)n1
12 | 2.78 | 0.001 µM | 0.018 µM | CC(C)c1nc(-c2ccc(F)cc2)nc(-c2ccc(F)cc2)c1/C=C/[C@@H]1C[C@@H](O)CC(=O)O1
13 | 6.67 | 0.002 µM | 0.0075 µM | CC(C)c1nc(-c2ccc(F)cc2)cc(-c2ccc(F)cc2)c1/C=C/[C@@H]1C[C@@H](O)CC(=O)O1
14 | 10.4 | 0.003 µM | 0.0048 µM | CC(C)c1nc(-c2ccc(F)cc2)c(/C=C/[C@@H]2C[C@@H](O)CC(=O)O2)c(C(C)C)n1
15 | – | 0.5 µM | – | Cc1nc(C)c(/C=C/[C@@H]2C[C@@H](O)CC(=O)O2)c(-c2ccc(F)cc2)n1
16 | 5.26 | 0.004 µM | 0.0095 µM | CC(C)c1nc(C2CCCCC2)cc(-c2ccc(F)cc2)c1/C=C/[C@@H]1C[C@@H](O)CC(=O)O1
17 | > 0.01 | 0.03 µM | > 5 µM | O=C1C[C@H](O)C[C@@H](/C=C/c2c(-c3ccc(F)cc3)cc(-c3ccccc3)nc2C2CCCCC2)O1
18 | – | 0.008 µM | – | Cc1cc(C)cc(-c2cc(-c3ccc(F)cc3)c(/C=C/[C@@H]3C[C@@H](O)CC(=O)O3)c(C(C)C)n2)c1
19 | – | 0.6 µM | – | Cc1nc(C)c(/C=C/[C@@H]2C[C@@H](O)CC(=O)O2)c(-c2ccc(Cl)cc2)n1
20 | – | 0.003 µM | – | CCc1nc(-c2ccccc2)cc(-c2ccc(F)cc2)c1CCC1C[C@@H](O)CC(=O)O1 (some centres undefined)
21 | – | 0.04 µM | – | CCc1nc(-c2ccccc2)cc(-c2ccc(F)cc2)c1/C=C/[C@@H]1C[C@@H](O)CC(=O)O1
22 | – | 0.036 µM | – | CC(C)c1nc(-c2ccccc2)cc(-c2ccc(C(F)(F)F)cc2)c1/C=C/[C@@H]1C[C@@H](O)CC(=O)O1
23 | 10 | 0.003 µM | 0.005 µM | CC(C)c1nc(-c2ccccc2)nc(-c2ccc(F)cc2)c1/C=C/[C@@H]1C[C@@H](O)CC(=O)O1
24 | 2.5 | 0.001 µM | 0.02 µM | CC(C)c1nc(C(C)(C)C)cc(-c2ccc(F)cc2)c1/C=C/[C@@H]1C[C@@H](O)CC(=O)O1
25 | 10 | 0.003 µM | 0.005 µM | CC(C)c1nc(-c2ccccc2)cc(-c2ccc(F)cc2)c1/C=C/[C@@H]1C[C@@H](O)CC(=O)O1 [GLENVASTATIN]
26 | 0.56 | 0.038 µM | 0.09 µM | Cc1nc(-c2ccccc2)cc(-c2ccc(F)cc2)c1/C=C/[C@@H]1C[C@@H](O)CC(=O)O1
27 | 0.08 | 0.1 µM | 5 µM | Cc1nc(-c2ccccc2)cc(-c2ccc(F)cc2)c1/C=C\[C@@H]1C[C@@H](O)CC(=O)O1
28 | 1.92 | 0.001 µM | 0.026 µM | CC(C)c1nc(C2CCCCC2)nc(-c2ccc(F)cc2)c1/C=C/[C@@H]1C[C@@H](O)CC(=O)O1
29 | – | 0.094 µM | – | Cc1cc(-c2ccc(Cl)cc2)c(/C=C/[C@@H]2C[C@@H](O)CC(=O)O2)c(C)n1
30 | 1 | 0.009 µM | 0.05 µM | Cc1cc(-c2ccc(F)cc2)c(/C=C/[C@@H]2C[C@@H](O)CC(=O)O2)c(C(C)C)n1
